Test results taken from ChEMBL document CHEMBL1141169, “Discovery of 5-arylsulfonamido-3-(pyrrolidin-2-ylmethyl)-1H-indole derivatives as potent, selective 5-HT6 receptor agonists and antagonists” (J Med Chem, 2005).

Assays:
[1] = molecular target: D(2) dopamine receptor (Homo sapiens, UniProt P14416); assay: Inhibition of [3H]spiperone binding to human dopamine receptor D2 expressed in CHO-K1 cells; format: cell-based
In short: (§1)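 Radioligands: 5-HT1A, 8-hydroxy-[3H]-DPAT; 5-HT2C, [3H]-5-HT; 5-HT2A, [125I]DOI; D2, D3 and D4, [3H]spiperone. Ki determined in triplicate, or n = 1 where footnoted.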

[2] = molecular target: D(3) dopamine receptor (Homo sapiens, UniProt P35462); assay: Inhibition of [3H]spiperone binding to human dopamine receptor D3 expressed in CHO-K1 cells; format: cell-based; in short: as §1
[3] = molecular target: T1, D(4) dopamine receptor (Homo sapiens, UniProt P21917); assay: Inhibition of [3H]spiperone binding to human dopamine receptor D4 expressed in CHO-K1 cells; format: cell-based; in short: as §1
T1 sequence (P21917 whole entry): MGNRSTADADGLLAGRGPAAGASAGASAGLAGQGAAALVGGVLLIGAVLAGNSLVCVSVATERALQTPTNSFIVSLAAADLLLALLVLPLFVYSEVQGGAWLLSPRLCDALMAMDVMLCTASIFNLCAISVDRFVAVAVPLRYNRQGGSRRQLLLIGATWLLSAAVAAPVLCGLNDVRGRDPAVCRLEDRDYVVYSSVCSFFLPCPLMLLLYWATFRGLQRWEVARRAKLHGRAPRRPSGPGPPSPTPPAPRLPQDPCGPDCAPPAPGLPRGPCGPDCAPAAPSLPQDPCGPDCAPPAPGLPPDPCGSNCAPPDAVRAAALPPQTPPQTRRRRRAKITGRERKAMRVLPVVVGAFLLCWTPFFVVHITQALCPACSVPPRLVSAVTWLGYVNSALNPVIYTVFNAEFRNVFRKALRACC

[4] = molecular target: 5-hydroxytryptamine receptor 7 (Homo sapiens, UniProt P34969); assay: Inhibition of [3H]-LSD binding to 5-hydroxytryptamine 7 receptor expressed in CHO cells; format: cell-based
In short: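 Displacement of [3H]-LSD from human 5-HT7 receptor clone stably expressed in CHO cells. Ki in triplicate, or n = 1 where footnoted.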

[5] = molecular target: T2, 5-hydroxytryptamine receptor 1A (Homo sapiens, UniProt P08908); assay: Inhibition of [3H]8-OH-DPAT binding to human 5-hydroxytryptamine 1A receptor expressed in CHO cells; format: cell-based; in short: as §1
T2 sequence (P08908 whole entry): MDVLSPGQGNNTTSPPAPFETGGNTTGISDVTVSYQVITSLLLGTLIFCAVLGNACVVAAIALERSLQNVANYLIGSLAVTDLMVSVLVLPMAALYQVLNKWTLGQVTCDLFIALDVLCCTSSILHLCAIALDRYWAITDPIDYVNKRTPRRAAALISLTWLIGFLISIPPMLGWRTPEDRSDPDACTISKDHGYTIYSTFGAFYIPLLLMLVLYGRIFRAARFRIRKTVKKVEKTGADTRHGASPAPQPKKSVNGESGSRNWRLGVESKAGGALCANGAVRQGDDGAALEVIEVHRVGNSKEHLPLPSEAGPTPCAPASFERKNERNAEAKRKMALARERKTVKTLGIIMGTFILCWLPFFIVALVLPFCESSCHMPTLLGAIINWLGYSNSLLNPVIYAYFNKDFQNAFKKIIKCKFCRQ

[6] = molecular target: 5-hydroxytryptamine receptor 1D (Homo sapiens, UniProt P28221); assay: Inhibition of [3H]-8-OH-DPAT binding to human 5-hydroxytryptamine 1D receptor expressed in CHO cells; format: cell-based
[7] = molecular target: T3, 5-hydroxytryptamine receptor 1F (Homo sapiens, UniProt P30939); assay: Inhibition of [3H]8-OH-DPAT binding to human 5-hydroxytryptamine 1F receptor expressed in CHO cells; format: cell-based
T3 sequence (P30939 whole entry): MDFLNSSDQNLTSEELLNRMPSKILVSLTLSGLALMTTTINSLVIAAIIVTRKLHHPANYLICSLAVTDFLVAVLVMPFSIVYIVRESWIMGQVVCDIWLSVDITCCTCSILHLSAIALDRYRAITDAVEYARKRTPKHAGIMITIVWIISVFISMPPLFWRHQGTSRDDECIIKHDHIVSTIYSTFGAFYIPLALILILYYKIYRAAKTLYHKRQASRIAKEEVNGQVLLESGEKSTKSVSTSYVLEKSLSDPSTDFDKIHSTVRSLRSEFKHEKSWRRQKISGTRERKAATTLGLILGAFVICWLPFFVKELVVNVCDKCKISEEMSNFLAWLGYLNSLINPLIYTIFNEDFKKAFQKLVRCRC

[8] = molecular target: T4, 5-hydroxytryptamine receptor 6 (Homo sapiens, UniProt P50406); assay: Inhibition of [3H]LSD binding to human 5-hydroxytryptamine 6 receptor expressed in HeLa cells; format: cell-based
In short: (§2)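 Competition binding against [3H]-LSD on cloned human 5-HT6 receptors stably expressed in HeLa cells. Ki determined in triplicate; single-point lines are % inhibition at 1000 nM.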

[9] = molecular target: T5, 5-hydroxytryptamine receptor 2A (Homo sapiens, UniProt P28223); assay: Inhibition of [125I]DOI binding to human 5-hydroxytryptamine 2A receptor expressed in CHO cells; format: cell-based; in short: as §1
[10] = molecular target: T4, 5-hydroxytryptamine receptor 6; assay: Effective agonist concentration in cAMP release assay in HeLa cells expressing human 5-hydroxytryptamine 6 receptor; format: functional, cell-based
In short: (§3)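 cAMP production read out across a range of ligand concentrations in HeLa cells stably transfected with the human 5-HT6 receptor, ligand given alone as agonist. EC50 and Emax each determined in triplicate.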

[11] = molecular target: T4, 5-hydroxytryptamine receptor 6; assay: Maximum percentage agonism of cAMP production in HeLa cells expressing human 5-hydroxytryptamine 6 receptor; format: functional, cell-based; in short: as §3
[12] = molecular target: T6, 5-hydroxytryptamine receptor 2C (Homo sapiens, UniProt P28335); assay: Inhibition of [3H]5-HT binding to human 5-hydroxytryptamine 2C receptor expressed in CHO cells; format: cell-based; in short: as §1
T6 sequence (P28335 whole entry): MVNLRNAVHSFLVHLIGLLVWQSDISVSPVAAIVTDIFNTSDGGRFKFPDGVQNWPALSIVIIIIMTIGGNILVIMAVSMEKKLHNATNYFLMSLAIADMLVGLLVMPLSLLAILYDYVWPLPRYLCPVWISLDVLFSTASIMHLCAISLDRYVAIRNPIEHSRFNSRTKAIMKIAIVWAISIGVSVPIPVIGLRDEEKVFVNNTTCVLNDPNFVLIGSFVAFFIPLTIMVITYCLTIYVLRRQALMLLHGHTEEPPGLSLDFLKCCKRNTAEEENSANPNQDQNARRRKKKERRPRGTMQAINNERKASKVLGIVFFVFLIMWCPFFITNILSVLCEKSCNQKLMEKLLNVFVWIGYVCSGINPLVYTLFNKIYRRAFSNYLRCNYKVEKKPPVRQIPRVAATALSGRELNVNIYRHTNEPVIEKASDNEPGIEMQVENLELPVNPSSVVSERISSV

[13] = molecular target: T4, 5-hydroxytryptamine receptor 6; assay: Percentage inhibition of [3H]LSD binding to human 5-hydroxytryptamine 6 receptor expressed in HeLa cells at 1000 nM; format: cell-based; in short: as §2
[14] = molecular target: T4, 5-hydroxytryptamine receptor 6; conditions: HeLa
[15] = molecular target: T5, 5-hydroxytryptamine receptor 2A; assay: Percentage inhibition of [125I]DOI binding to human 5-hydroxytryptamine 2A receptor expressed in CHO cells at 1000 nM; format: cell-based

D(2) dopamine receptor, sequence (P14416 whole entry): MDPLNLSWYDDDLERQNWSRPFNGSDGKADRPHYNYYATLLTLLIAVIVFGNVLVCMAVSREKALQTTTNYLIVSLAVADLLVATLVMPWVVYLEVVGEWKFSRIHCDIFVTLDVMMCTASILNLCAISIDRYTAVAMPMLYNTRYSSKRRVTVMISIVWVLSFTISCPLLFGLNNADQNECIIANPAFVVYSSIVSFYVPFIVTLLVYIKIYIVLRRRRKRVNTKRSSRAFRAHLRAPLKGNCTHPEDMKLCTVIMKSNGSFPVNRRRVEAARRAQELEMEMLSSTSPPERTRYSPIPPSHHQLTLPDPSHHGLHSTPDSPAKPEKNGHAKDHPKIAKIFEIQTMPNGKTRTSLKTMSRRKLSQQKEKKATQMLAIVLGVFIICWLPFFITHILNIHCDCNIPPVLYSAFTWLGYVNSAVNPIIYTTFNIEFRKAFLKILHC
D(3) dopamine receptor, sequence (P35462 whole entry): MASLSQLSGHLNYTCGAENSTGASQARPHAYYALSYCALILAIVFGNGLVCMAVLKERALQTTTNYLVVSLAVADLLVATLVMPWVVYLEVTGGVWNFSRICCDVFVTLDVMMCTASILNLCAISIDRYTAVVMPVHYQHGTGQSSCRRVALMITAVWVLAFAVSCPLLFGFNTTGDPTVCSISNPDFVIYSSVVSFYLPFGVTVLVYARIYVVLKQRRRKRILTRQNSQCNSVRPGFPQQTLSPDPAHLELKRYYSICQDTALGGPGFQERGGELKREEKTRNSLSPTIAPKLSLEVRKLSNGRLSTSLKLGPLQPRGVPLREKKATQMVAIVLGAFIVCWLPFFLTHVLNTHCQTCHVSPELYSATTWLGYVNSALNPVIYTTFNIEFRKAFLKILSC
T5 sequence (P28223 whole entry): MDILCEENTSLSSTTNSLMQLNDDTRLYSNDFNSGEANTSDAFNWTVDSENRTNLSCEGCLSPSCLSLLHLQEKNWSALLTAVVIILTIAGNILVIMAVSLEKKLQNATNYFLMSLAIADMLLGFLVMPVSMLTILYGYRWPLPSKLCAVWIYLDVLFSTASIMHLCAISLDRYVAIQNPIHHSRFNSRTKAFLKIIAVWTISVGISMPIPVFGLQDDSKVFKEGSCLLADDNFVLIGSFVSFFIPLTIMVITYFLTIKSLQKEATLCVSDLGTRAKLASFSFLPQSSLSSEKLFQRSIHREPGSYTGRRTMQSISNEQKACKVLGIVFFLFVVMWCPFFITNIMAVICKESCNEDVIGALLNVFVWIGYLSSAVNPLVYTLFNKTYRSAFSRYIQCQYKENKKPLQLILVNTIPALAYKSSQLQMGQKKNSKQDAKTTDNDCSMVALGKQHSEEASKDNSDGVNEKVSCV
T4 sequence (P50406 whole entry): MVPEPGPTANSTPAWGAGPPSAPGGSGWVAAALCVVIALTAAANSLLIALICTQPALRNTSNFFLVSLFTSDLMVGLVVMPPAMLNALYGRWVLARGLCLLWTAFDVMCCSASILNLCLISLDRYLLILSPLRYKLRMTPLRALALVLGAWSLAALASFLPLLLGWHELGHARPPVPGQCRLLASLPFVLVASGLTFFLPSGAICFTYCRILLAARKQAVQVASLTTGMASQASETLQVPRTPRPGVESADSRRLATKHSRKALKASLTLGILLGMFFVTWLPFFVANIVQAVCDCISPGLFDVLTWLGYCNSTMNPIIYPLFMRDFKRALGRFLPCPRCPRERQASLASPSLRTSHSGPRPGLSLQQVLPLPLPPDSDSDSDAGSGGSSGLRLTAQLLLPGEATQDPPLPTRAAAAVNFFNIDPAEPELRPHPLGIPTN
5-hydroxytryptamine receptor 1D, sequence (P28221 whole entry): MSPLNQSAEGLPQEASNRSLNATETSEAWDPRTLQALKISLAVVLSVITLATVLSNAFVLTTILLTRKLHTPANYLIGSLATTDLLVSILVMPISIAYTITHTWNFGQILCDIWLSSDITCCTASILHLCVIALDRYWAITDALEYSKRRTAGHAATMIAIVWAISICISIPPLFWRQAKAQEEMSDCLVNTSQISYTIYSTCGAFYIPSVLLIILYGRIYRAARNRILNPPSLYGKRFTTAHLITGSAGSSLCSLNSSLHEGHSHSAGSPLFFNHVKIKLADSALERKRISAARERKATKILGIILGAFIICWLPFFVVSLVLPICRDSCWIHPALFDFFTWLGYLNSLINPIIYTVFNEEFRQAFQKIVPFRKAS
5-hydroxytryptamine receptor 7, sequence (P34969 whole entry): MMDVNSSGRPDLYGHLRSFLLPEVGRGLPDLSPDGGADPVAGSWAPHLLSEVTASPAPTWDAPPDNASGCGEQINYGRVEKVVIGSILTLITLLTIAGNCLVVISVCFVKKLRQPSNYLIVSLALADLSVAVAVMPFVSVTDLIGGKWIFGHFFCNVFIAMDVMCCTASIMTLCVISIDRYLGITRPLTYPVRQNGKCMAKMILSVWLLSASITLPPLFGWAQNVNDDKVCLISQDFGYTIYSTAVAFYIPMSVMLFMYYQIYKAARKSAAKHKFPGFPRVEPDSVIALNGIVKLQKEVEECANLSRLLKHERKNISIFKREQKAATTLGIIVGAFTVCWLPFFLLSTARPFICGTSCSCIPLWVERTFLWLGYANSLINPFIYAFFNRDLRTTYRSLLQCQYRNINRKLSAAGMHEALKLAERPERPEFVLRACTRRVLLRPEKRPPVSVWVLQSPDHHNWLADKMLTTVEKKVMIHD

SMILES | Ki [1] | Ki [2] | Ki [3] | Ki [4] | Ki [5] | Ki [6] | Ki [7] | Ki [8] | Ki [9] | EC50 [10] | Emax [11] | Ki [12] | inhibition [13] | Affinity [14] | inhibition [15]
CN1CCC[C@@H]1Cc1c[nH]c2ccc(NS(=O)(=O)c3cccc(Cl)c3)cc12 | > 2000 nM | 930 nM | > 5000 nM | 24 nM | 200 nM | 4.7 nM | 2.7 nM | 0.4 nM | 269 nM | 1.6 nM | 100% | 231 nM | – | – | –
O=S(=O)(Nc1ccc2[nH]cc(C[C@@H]3CCCN3)c2c1)c1ccc(F)cc1 | – | – | – | – | – | – | – | – | – | – | – | – | 74% | – | –
O=S(=O)(Nc1ccc2[nH]cc(C[C@H]3CCCN3)c2c1)c1ccccc1Cl | > 5000 nM | > 5000 nM | > 5000 nM | – | 552 nM | > 1000 nM | 12.3 nM | 3 nM | – | 1.3 nM | 100% | 566 nM | – | – | –
COc1ccc2c(c1)c(CCN(C)C)cn2S(=O)(=O)c1ccccc1 | – | – | – | – | – | – | – | – | – | – | – | – | – | 16 nM | –
COc1ccc(S(=O)(=O)Nc2ccc3[nH]cc(C[C@@H]4CCCN4)c3c2)cc1 | – | – | – | – | – | – | – | – | – | – | – | – | 64% | – | –
O=S(=O)(Cc1ccccc1I)Nc1ccc2[nH]cc(C[C@H]3CCCN3)c2c1 | – | – | – | – | – | – | – | – | – | – | 100% | – | – | – | 42%
CN1CCC[C@@H]1Cc1c[nH]c2ccc(NS(=O)(=O)c3ccccc3Cl)cc12 | > 2000 nM | > 1000 nM | > 5000 nM | 74 nM | 170 nM | 29.5 nM | 16 nM | 1 nM | 367 nM | 1.1 nM | 100% | 289 nM | – | – | –
